The text below walks through data of ChEMBL document CHEMBL1124504, “Azido glycols: potent, low molecular weight renin inhibitors containing an unusual post scissile site residue” (J Med Chem, 1989).

Series [1] concerns the target T1, Renin (Homo sapiens, UniProt P00797).
T1 sequence (P00797 whole entry): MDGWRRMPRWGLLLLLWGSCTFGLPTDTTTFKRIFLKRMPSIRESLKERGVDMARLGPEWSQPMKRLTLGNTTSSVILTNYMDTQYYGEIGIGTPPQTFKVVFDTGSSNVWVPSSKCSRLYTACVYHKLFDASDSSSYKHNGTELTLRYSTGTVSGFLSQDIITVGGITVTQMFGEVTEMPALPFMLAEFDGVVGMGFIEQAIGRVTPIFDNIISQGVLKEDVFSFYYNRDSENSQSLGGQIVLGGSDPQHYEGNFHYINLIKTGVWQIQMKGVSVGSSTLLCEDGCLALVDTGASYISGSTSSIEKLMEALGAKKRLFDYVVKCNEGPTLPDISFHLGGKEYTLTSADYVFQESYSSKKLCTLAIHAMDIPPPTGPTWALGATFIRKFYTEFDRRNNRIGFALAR
Nature of the series: Inhibitory activity against purified human renal renin at pH 6.0.

The target of series [2] is T1, Renin. The experiment in a line: Inhibitory activity against purified human renal renin at pH 6.0.
The target in series [3] is T1, Renin. The experiment in a line: Inhibitory activity against human plasma renin at pH 7.4. It is filed as cell-free.
Series [4] can be described thus: Solubility in pH 6.5 buffer. It counts as physicochemical. The method, boiled down: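 About 10 mg shaken in 1 mL 0.01 M phosphate buffer, pH 6.5, for 24 h at 37 °C. Suspension filtered through glass wool, diluted in mobile phase, and quantified by HPLC with detection at 214 nm; reported as mg/mL.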
The subject of series [5] is Rattus norvegicus. Nature of the series: Plasma levels in the systemic blood vessel of rat after 10 min of administration of 10 mg/kg intraduodenally. Set-up: dose 10 mg/kg. It counts as functional, organism-based. Put shortly: (§1)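 Male Sprague-Dawley rats, fasted overnight, ≥150 g, under inactin (80 mg/kg ip), pylorus ligated. Carotid and portal vein catheterized. 10 mg/kg injected into the duodenum; paired blood drawn at 10 min. Plasma acetonitrile-precipitated, serially diluted, dried.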

Series [6] concerns Rattus norvegicus. The experiment in a line: Plasma levels in the portal blood vessel of rat after 10 min of administration of 10 mg/kg intraduodenally. It counts as functional, organism-based. Also noted: dose 10 mg/kg. The method, boiled down:
as §1

The species named for series [7] is Rattus norvegicus. The experiment in a line: In vitro intestinal permeability in rats. It counts as ADME. The method, boiled down:
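Rat jejunum removed after cervical dislocation, washed with balanced electrolyte solution at 4 °C. Central 30 cm mounted for recirculating luminal perfusion (30 mL) at 37 °C under 95% O2-5% CO2. Inhibitor added mucosally at 100 μM with 3H-PEG-900 baseline marker. Mucosal and serosal samples taken every 15 min for 150 min. Inhibitor measured by HPLC-UV and PEG by scintillation. P = J/ΔC from steady-state (45-120 min) regression, cm/h; mean ± SE, n = 2.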

Each structure is given as a SMILES string. ≈ marks a conversion by molar mass, not a printed value.

Turning to `CC(C)(C)OC(=O)N[C@@H](Cc1ccccc1)C(=O)N[C@@H](Cc1c[nH]cn1)C(=O)N[C@H](CC1CCCCC1)[C@H](O)[C@H](O)CN=[N+]=[N-]`, the results for the IC50 in series [1], in series [2] and in series [3] were 0.4 nM, 0.4 nM and 9 nM, respectively.
`CC(C)(C)OC(=O)N[C@@H](Cc1ccccc1)C(=O)N[C@@H](Cc1cnc[nH]1)C(=O)N[C@H](CC1CCCCC1)[C@H](O)C(O)(CO)CN=[N+]=[N-]` (stereo partly drawn): half-maximal inhibition in series [2] (IC50) was put at 4.8 nM.
On the same count and under the same terms, as for `CC(C)(C)OC(=O)N[C@@H](Cc1ccccc1)C(=O)N[C@@H](Cc1cnc[nH]1)C(=O)N[C@H](CC1CCCCC1)[C@H](O)CN=[N+]=[N-]`, the figure is 7.5 nM.
On the same count and under the same terms, with `CC(C)(C)OC(=O)N[C@@H](Cc1ccccc1)C(=O)N[C@@H](Cc1c[nH]cn1)C(=O)N[C@H](CC1CCCCC1)[C@H](O)[C@@H](O)CN=[N+]=[N-]` the figure was 26 nM; with `CC(C)(C)OC(=O)N[C@@H](Cc1ccccc1)C(=O)N[C@@H](Cc1cnc[nH]1)C(=O)N[C@H](CC1CCCCC1)[C@H](O)[C@@H](CO)CN=[N+]=[N-]`, 370 nM; with `CC(C)(C)OC(=O)N[C@@H](Cc1ccccc1)C(=O)N[C@@H](Cc1c[nH]cn1)C(=O)N[C@H](CC1CCCCC1)[C@H](O)[C@H](CO)CN=[N+]=[N-]`, 10 nM.
`[N-]=[N+]=NC[C@@H](O)[C@@H](O)[C@@H](CC1CCCCC1)NC(=O)[C@H](Cc1c[nH]cn1)NC(=O)[C@H](Cc1ccccc1)NC(=O)C1CCOCC1`: the 50% inhibitory concentration (IC50) in series [1] was 0.7 nM; in series [3] it was 7.6 nM. For the same compound, the solubility in series [4] was 23 µg/mL (≈ 36 µM).
In the case of `CC(C)C(=O)N[C@@H](Cc1ccccc1)C(=O)N[C@@H](Cc1c[nH]cn1)C(=O)N[C@H](CC1CCCCC1)[C@H](O)[C@H](O)CN=[N+]=[N-]`, the IC50 in series [1] stood at 0.55 nM; in series [3] it was 3.3 nM. Further, the concentration in solution in series [4] (solubility) came to 13 µg/mL (≈ 21.8 µM).
With `C=C(CN=[N+]=[N-])[C@@H](O)[C@@H](CC1CCCCC1)NC(=O)[C@H](Cc1c[nH]cn1)NC(=O)[C@H](Cc1ccccc1)NC(=O)OC(C)(C)C`, the IC50 in series [2] came out at 55 nM.
Turning to `COc1ccc(C[C@H](NC(=O)N2CCOCC2)C(=O)N[C@@H](Cc2c[nH]cn2)C(=O)N[C@H](CC2CCCCC2)[C@H](O)[C@H](O)CN=[N+]=[N-])cc1`, the figures for the half-inhibitory concentration (IC50) in series [1] and in series [3] were 4 nM and 20 nM, respectively. Besides, the Plasma level in series [5] worked out at 15 ng/mL; in series [6] it was 230 ng/mL. The compound also registered a solubility in series [4] of 1000 µg/mL (≈ 1490 µM). In addition, in series [7], the Permeability is 4.25 cm (10e3*hr)-1.
Regarding `Cn1c(=O)c2[nH]cnc2n(C)c1=O.O` [THEOPHYLLINE], the Permeability in series [7] is 22.35 cm (10e3*hr)-1.
In series [2], `CC(C)(C)OC(=O)N[C@@H](Cc1ccccc1)C(=O)N[C@@H](Cc1c[nH]cn1)C(=O)N[C@H](CC1CCCCC1)[C@H](O)CCN=[N+]=[N-]` had a half-inhibitory concentration (IC50) of 20 nM.
For `COc1ccc(C[C@H](NC(=O)C(C)C)C(=O)N[C@@H](Cc2cnc[nH]2)C(=O)N[C@H](CC2CCCCC2)[C@H](O)[C@H](O)CN=[N+]=[N-])cc1`, the results for the IC50 in series [1] and in series [3] were 2 nM and 10 nM, respectively. The compound further yielded a solubility in series [4] of 29 µg/mL (≈ 46.3 µM). Moreover, the Permeability in series [7] is 0.79 cm (10e3*hr)-1.
For `CC(C)(C)OC(=O)N[C@@H](Cc1ccccc1)C(=O)N[C@@H](Cc1c[nH]cn1)C(=O)N[C@H](CC1CCCCC1)[C@H](O)C(=O)CN=[N+]=[N-]`, 5.4 nM corresponded to half-maximal inhibition in series [2] (IC50).
As for `COc1ccc(C[C@H](NC(=O)C(C)C)C(=O)N[C@@H](Cc2c[nH]cn2)C(=O)N[C@H](CC2CCCCC2)[C@H](O)[C@H](O)CN=[N+]=[N-])cc1`, the values for the Plasma level in series [5] and in series [6] were 12 ng/mL and 53 ng/mL, respectively.
With `[N-]=[N+]=NC[C@@H](O)[C@@H](O)[C@@H](CC1CCCCC1)NC(=O)[C@H](Cc1cnc[nH]1)NC(=O)[C@H](Cc1ccccc1)NC(=O)N1CCOCC1`, the figures for the half-maximal inhibitory concentration (IC50) in series [1] and in series [3] were 0.67 nM and 2.4 nM, respectively. In series [4], this compound showed a solubility of 2600 µg/mL (≈ 4060 µM).

A word on the IC50: it is the point on the concentration scale where inhibition reaches its midpoint. Read a high IC50 as a need for much substance. As a reminder, the solubility is the concentration that dissolves in the medium under given conditions. Higher therefore signals much dissolved substance.
